Holding throughout (assay type): functional, cell-based
The subject of one test is K562. The test can be described thus: Antileukemic activity against human K562 cells after 48 hrs by XTT assay. As to conditions: K562, 48 h. The essentials:
(§1)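 XTT read-out of mitochondrial metabolism after 48 h incubation with compound (up to 10 µM in first screen). XTT reagent added to cells, formazan absorbance read at 490 nm. Each assay run in quadruplicate. IC50 derived; standard deviation reported. Resistant K562 line obtained by chronic imatinib exposure for 6 months.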

Test [1] in a line: Antiproliferative activity against human SKM1-S cells after 48 hrs by DAPI-staining-based flow cytometric method. In short, it runs like this:
(§2)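 Flow cytometry of DAPI incorporation after 48 h incubation with compound; DL50 derived. SKM1 grown in RPMI with 10% FCS at 37°C, 5% CO2, with penicillin/streptomycin.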

Test [2] in a line: Antiproliferative activity against human SKM1-S cells after 48 hrs by XTT assay. In short, it runs like this: as §1
In general terms: Tetrazolium dyes change colour on reduction, which living cells bring about.

The subject of another test is SKM1-S. As to the kind of experiment: Induction of apoptosis in human SKM1-S cells assessed as caspase 3 cleavage at 1 uM by Western blot method. For orientation: Immunoblotting shows a protein as a band on a membrane.
Test [3] can be described thus: Antiproliferative activity against human SKM1-R cells after 48 hrs by DAPI-staining-based flow cytometric method. In short, it runs like this:
as §2

Test [4] is described as follows: Antiproliferative activity against human SKM1-R cells after 48 hrs by XTT assay.
The next test relates to SKM1-R. As to the kind of experiment: Induction of apoptosis in human SKM1-R cells assessed as caspase 3 cleavage at 10 uM by Western blot method.

Structures are written as SMILES. The source made the active and inactive calls. No cut-off for these calls is given here.

The IC50 is the concentration that gives 50% inhibition. A low value points to inhibition by little substance. Broadly, the EC50 is the concentration that produces a half-maximal response. Read a low EC50 as greater potency.

As for `NC(=O)c1ncn([C@@H]2O[C@H](CO)[C@@H](O)[C@H]2O)c1N` [ACADESINE], in the test with K562, the IC50 is 800000 nM. The same measure, in the same setting: the figure for `CCOC(=O)c1nnn([C@@H]2O[C@H](CO)[C@H]3OC(C)(C)O[C@H]32)c1I` is more than 10000 nM. On the same count and under the same terms, as for `COC(=O)C#Cc1c(C(=O)OC)nnn1[C@@H]1O[C@H](COC(C)=O)[C@H]2OC(C)(C)O[C@H]21`, the figure is 150 nM; as for `CCOC(=O)c1nnn([C@@H]2O[C@H](COC(C)=O)[C@@H](OC(C)=O)[C@H]2OC(C)=O)c1I`, more than 10000 nM; as for `CC(=O)OC[C@H]1O[C@@H](n2nnc(C(=O)OC(C)(C)C)c2C#CC(=O)OC(C)(C)C)[C@H](OC(C)=O)[C@@H]1OC(C)=O`, 2500 nM. Same read-out and setting: the figure for `CCOC(=O)C#Cc1c(C(=O)OCC)nnn1[C@@H]1O[C@H](COC(C)=O)[C@H](OC(C)=O)[C@H]1OC(C)=O` is 200 nM. In the test with K562, `CCOC(=O)C#Cc1c(C(=O)OCC)nnn1[C@@H]1O[C@H](COC)[C@@H](OC)[C@H]1OC` registered a half-maximal inhibitory concentration (IC50) of 800 nM. The same measure, in the same setting: the figure for `COC(=O)C#Cc1c(C(=O)OC)nnn1[C@@H]1O[C@H](CO)[C@H]2OC(C)(C)O[C@H]21` is 1450 nM; for `CCOC(=O)c1nnn([C@@H]2O[C@H](COC(C)=O)[C@@H](OC(C)=O)[C@H]2OC(C)=O)c1C(=O)c1ccco1` it is more than 10000 nM. Same read-out and setting: the figure for `CCOC(=O)C#Cc1c(C(=O)OCC)nnn1[C@@H]1O[C@H](COC(C)=O)[C@H]2OC(C)(C)O[C@H]21` is 500 nM. `CCOC(=O)C#Cc1c(C(=O)OCC)nnn1[C@@H]1O[C@H](CO)[C@H]2O[C@@](C)(c3ccccc3)O[C@H]21` had a half-inhibitory concentration (IC50) in the test on K562 of 500 nM. Same read-out and setting: as for `CCOC(=O)C#Cc1c(C(=O)OCC)nnn1[C@@H]1O[C@H](COC)[C@H]2OC(C)(C)O[C@H]21`, the figure is 550 nM; as for `CCOC(=O)c1nnn([C@@H]2O[C@H](COC(C)=O)[C@@H](OC(C)=O)[C@H]2OC(C)=O)c1-c1cccs1`, more than 10000 nM. Same read-out and setting: the figure for `CCOC(=O)c1nnn([C@@H]2O[C@H](COC(C)=O)[C@@H](OC(C)=O)[C@H]2OC(C)=O)c1C(=O)c1cccs1` is more than 10000 nM; for `CCCC1(CCC)O[C@@H]2[C@H](O1)[C@@H](CO)O[C@H]2n1nnc(C(=O)OCC)c1C#CC(=O)OCC` it is 150 nM; for `CCOC(=O)c1nnn([C@@H]2O[C@H](COC(C)=O)[C@@H](OC(C)=O)[C@H]2OC(C)=O)c1C(=O)c1ccc(C)cc1` it is more than 10000 nM. Compound `CCCCCCCC#Cc1c(C(=O)OCC)nnn1[C@@H]1O[C@H](CO)[C@H]2OC(C)(C)O[C@H]21` yielded an IC50 with K562 of more than 10000 nM.

In turn, `CCOC(=O)C#Cc1c(C(=O)OCC)nnn1[C@H]1C[C@H](OC(C)=O)[C@@H](COC(C)=O)O1` came in with an IC50 in the test on K562 of 200 nM. In the test on K562, `COC(=O)c1nnn([C@@H]2O[C@H](CO)[C@H]3OC(C)(C)O[C@H]32)c1I` came in with an IC50 of more than 10000 nM. Consider `Nc1ncn([C@@H]2O[C@H](CO)[C@@H](O)[C@H]2O)c(=O)n1` [AZACITIDINE], for which the concentration giving a half-maximal response (EC50) in test [1] was 510 nM; in test [3] it was more than 10000 nM. Further, the IC50 was 500 nM in test [2] and more than 10000 nM in test [4]. Moreover, the result in the test with SKM1-S was Active. Further, the result with SKM1-R was inactive. On to `CCOC(=O)C#Cc1c(C(=O)OCC)nnn1[C@@H]1O[C@H](COC(C)=O)[C@@H](OC(C)=O)[C@H]1OC(C)=O`, for which half-maximal inhibition in the test on K562 (IC50) required 700 nM. On the same count and under the same terms, the figure for `CCOC(=O)C#Cc1c(C(=O)OCC)nnn1[C@H]1O[C@@H](COC(C)=O)[C@H](OC(C)=O)[C@@H]1OC(C)=O` is 200 nM; for `CCOC(=O)c1nnn([C@@H]2O[C@H](CO)[C@H]3OC(C)(C)O[C@H]32)c1C#Cc1ccc(F)cc1` it is more than 10000 nM. The same measure, in the same setting: the figure for `CC(C)(C)OC(=O)C#Cc1c(C(=O)OC(C)(C)C)nnn1[C@@H]1O[C@H](CO)[C@H]2OC(C)(C)O[C@H]21` is 1150 nM.

Source of the values: ChEMBL document CHEMBL4004814, “In Vitro and in Vivo Evaluation of Fully Substituted (5-(3-Ethoxy-3-oxopropynyl)-4-(ethoxycarbonyl)-1,2,3-triazolyl-glycosides as Original Nucleoside Analogues to Circumvent Resistance in Myeloid Malignancies” (J Med Chem, 2017).
